By MIC90 is commonly meant the lowest concentration that inhibits either 90% of growth or 90% of the strains tested, depending on the study. As a reminder, the MIC is the smallest concentration in the dilution series that meets the test's criterion for growth inhibition.

Consider two compounds from ChEMBL document CHEMBL1671676, “In vitro activity of nemonoxacin, a novel nonfluorinated quinolone, against 2,440 clinical isolates” (2009).

≈ marks a conversion by molar mass, not a printed value.

What all share (format): functional
Experiment [1] concerns Staphylococcus aureus. The experiment in a line: Antibacterial activity against non-levofloxacin susceptible Staphylococcus aureus assessed as percent cumulative susceptible isolates at minimum inhibitory concentration of 0.5 ug/ml by CLSI broth microdilution method. Further details: scale not given: the % may be the effect or the level left. Background: In broth dilution the organism is exposed to a series of concentrations in liquid medium.

The test system of experiment [2] is Klebsiella pneumoniae. The experiment in a line: Antibacterial activity against Klebsiella pneumoniae assessed as percent cumulative susceptible isolates at minimum inhibitory concentration of 64 ug/ml by CLSI broth microdilution method. Set-up: scale not given: the % may be the effect or the level left.
Experiment [3] has as its system Klebsiella pneumoniae. The experiment in a line: Antibacterial activity against Klebsiella pneumoniae assessed as percent cumulative susceptible isolates at minimum inhibitory concentration of 128 ug/ml by CLSI broth microdilution method. Set-up: scale not given: the % may be the effect or the level left.
The subject of experiment [4] is Staphylococcus aureus. The experiment in a line: Antibacterial activity against hospital-associated methicillin-resistant Staphylococcus aureus assessed as percent cumulative susceptible isolates at minimum inhibitory concentration of 1 ug/ml by CLSI broth microdilution method. Further details: scale not given: the % may be the effect or the level left. The method in brief: (§1)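 Clinical isolates tested by CLSI broth microdilution using 96-well panels of doubling drug dilutions in cation-adjusted Mueller-Hinton broth with 5% lysed horse blood. MIC was read from these panels. Panel quality control used CLSI ATCC strains, including S. pneumoniae 49619, S. aureus 29213, E. faecalis 29212 and E. coli 25922. Cumulative percentages of isolates were tabulated at each MIC.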

Experiment [5] concerns Enterococcus faecium. The experiment in a line: Antibacterial activity against Enterococcus faecium assessed as percent cumulative susceptible isolates at minimum inhibitory concentration of 8 ug/ml by CLSI broth microdilution method. Set-up: scale not given: the % may be the effect or the level left.
The test system of experiment [6] is Klebsiella oxytoca. The experiment in a line: Antibacterial activity against Klebsiella oxytoca assessed as percent cumulative susceptible isolates at minimum inhibitory concentration of 0.5 ug/ml by CLSI broth microdilution method. Further details: scale not given: the % may be the effect or the level left. The method in brief:
as §1

Experiment [7] has as its system Pseudomonas aeruginosa. The experiment in a line: Antibacterial activity against Pseudomonas aeruginosa by CLSI M7-A7 broth microdilution method.
The test system of experiment [8] is Staphylococcus aureus. The experiment in a line: Antibacterial activity against Levofloxacin-susceptible Staphylococcus aureus assessed as percent cumulative susceptible isolates at minimum inhibitory concentration of 0.06 ug/ml by CLSI broth microdilution method. Set-up: scale not given: the % may be the effect or the level left.
The subject of experiment [9] is Escherichia coli. The experiment in a line: Antibacterial activity against Escherichia coli assessed as percent cumulative susceptible isolates at minimum inhibitory concentration of 128 ug/ml by CLSI broth microdilution method. Set-up: scale not given: the % may be the effect or the level left.
The subject of experiment [10] is Streptococcus pneumoniae. The experiment in a line: Antibacterial activity against Streptococcus pneumoniae by CLSI M7-A7 broth microdilution method. The essentials:
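Broth microdilution per CLSI guidelines on clinical isolates, using panels of doubling drug dilutions in cation-adjusted Mueller-Hinton broth with 5% lysed horse blood. MIC read per CLSI, and cumulative percentage of isolates inhibited at each concentration tabulated.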

Experiment [11] concerns Staphylococcus aureus. The experiment in a line: Antibacterial activity against Levofloxacin-susceptible Staphylococcus aureus assessed as percent cumulative susceptible isolates at minimum inhibitory concentration of <=0.008 ug/ml by CLSI broth microdilution method. Further details: scale not given: the % may be the effect or the level left.
In experiment [12] the test system is Streptococcus pneumoniae. The experiment in a line: Antibacterial activity against Streptococcus pneumoniae assessed as percent cumulative susceptible isolates at minimum inhibitory concentration of […] by CLSI broth microdilution method. Further details: scale not given: the % may be the effect or the level left.
Experiment [13] relates to Escherichia coli. The experiment in a line: Antibacterial activity against Escherichia coli assessed as percent cumulative susceptible isolates at minimum inhibitory concentration of 0.03 ug/ml by CLSI broth microdilution method. Set-up: scale not given: the % may be the effect or the level left.
The subject of experiment [14] is Enterococcus faecium. The experiment in a line: Antibacterial activity against Enterococcus faecium assessed as percent cumulative susceptible isolates at minimum inhibitory concentration of 64 ug/ml by CLSI broth microdilution method. Set-up: scale not given: the % may be the effect or the level left.
In experiment [15] the test system is Staphylococcus aureus. The experiment in a line: Antibacterial activity against methicillin-susceptible Staphylococcus aureus assessed as percent cumulative susceptible isolates at minimum inhibitory concentration of <=0.008 ug/ml by CLSI broth microdilution method. Further details: scale not given: the % may be the effect or the level left.
The nature of experiment [16]: Ratio of fAUC (0 to 24 hrs) in in vitro PK/PD model at 750 mg to MIC for Streptococcus pneumoniae.
The subject of another experiment is Proteus mirabilis. The experiment in a line: Antibacterial activity against Proteus mirabilis assessed as percent cumulative susceptible isolates at minimum inhibitory concentration of 1 ug/ml by CLSI broth microdilution method. Further details: scale not given: the % may be the effect or the level left.
For experiment [17], the system named is Enterococcus faecium. The experiment in a line: Antibacterial activity against Enterococcus faecium assessed as percent cumulative susceptible isolates at minimum inhibitory concentration of 128 ug/ml by CLSI broth microdilution method. Further details: scale not given: the % may be the effect or the level left.
Experiment [18] deals with Pseudomonas aeruginosa. The experiment in a line: Antibacterial activity against Pseudomonas aeruginosa assessed as percent cumulative susceptible isolates at minimum inhibitory concentration of 64 ug/ml by CLSI broth microdilution method. Further details: scale not given: the % may be the effect or the level left.
For experiment [19], the system named is Enterococcus faecium. The experiment in a line: Antibacterial activity against Enterococcus faecium assessed as percent cumulative susceptible isolates at minimum inhibitory concentration of 0.06 ug/ml by CLSI broth microdilution method. Further details: scale not given: the % may be the effect or the level left.
Another experiment relates to Enterococcus faecalis. The experiment in a line: Antibacterial activity against Enterococcus faecalis assessed as percent cumulative susceptible isolates at minimum inhibitory concentration of 4 ug/ml by CLSI broth microdilution method. Further details: scale not given: the % may be the effect or the level left.
Experiment [20] relates to Staphylococcus aureus. The experiment in a line: Antibacterial activity against methicillin-resistant Staphylococcus aureus assessed as percent cumulative susceptible isolates at minimum inhibitory concentration of 4 ug/ml by CLSI broth microdilution method. Further details: scale not given: the % may be the effect or the level left.
The test system of experiment [21] is Staphylococcus aureus. The experiment in a line: Antibacterial activity against community-associated methicillin-resistant Staphylococcus aureus assessed as percent cumulative susceptible isolates at minimum inhibitory concentration of […] by CLSI broth microdilution method. Further details: scale not given: the % may be the effect or the level left.
For experiment [22], the system named is Klebsiella oxytoca. The experiment in a line: Antibacterial activity against Klebsiella oxytoca assessed as percent cumulative susceptible isolates at minimum inhibitory concentration of 1 ug/ml by CLSI broth microdilution method. Further details: scale not given: the % may be the effect or the level left.
A short description of experiment [23]: Ratio of fAUC (0 to 24 hrs) in in vitro PK/PD model at 750 mg to MIC for Staphylococcus aureus.
The subject of experiment [24] is Staphylococcus aureus. The experiment in a line: Antibacterial activity against community-associated methicillin-resistant Staphylococcus aureus assessed as percent cumulative susceptible isolates at minimum inhibitory concentration of 0.06 ug/ml by CLSI broth microdilution method. Set-up: scale not given: the % may be the effect or the level left.
Experiment [25] relates to Staphylococcus epidermidis. The experiment in a line: Antibacterial activity against methicillin-susceptible Staphylococcus epidermidis assessed as percent cumulative susceptible isolates at minimum inhibitory concentration of 0.03 ug/ml by CLSI broth microdilution method. Set-up: scale not given: the % may be the effect or the level left.
Experiment [26] has as its system Streptococcus pneumoniae. The experiment in a line: Antibacterial activity against Streptococcus pneumoniae assessed as percent cumulative susceptible isolates at minimum inhibitory concentration of 0.03 ug/ml by CLSI broth microdilution method. Set-up: scale not given: the % may be the effect or the level left.
The test system of experiment [27] is Staphylococcus aureus. The experiment in a line: Antibacterial activity against hospital-associated methicillin-resistant Staphylococcus aureus by CLSI M7-A7 broth microdilution method. The method in brief:
as §1

Experiment [28] concerns Pseudomonas aeruginosa. The experiment in a line: Antibacterial activity against Pseudomonas aeruginosa assessed as percent cumulative susceptible isolates at minimum inhibitory concentration of 0.06 ug/ml by CLSI broth microdilution method. Set-up: scale not given: the % may be the effect or the level left.
Experiment [29] deals with Stenotrophomonas maltophilia. The experiment in a line: Antibacterial activity against Stenotrophomonas maltophilia assessed as percent cumulative susceptible isolates at minimum inhibitory concentration of 0.5 ug/ml by CLSI broth microdilution method. Set-up: scale not given: the % may be the effect or the level left.
The subject of experiment [30] is Streptococcus pneumoniae. The experiment in a line: Antibacterial activity against Streptococcus pneumoniae assessed as percent cumulative susceptible isolates at minimum inhibitory concentration of 0.5 ug/ml by CLSI broth microdilution method. Further details: scale not given: the % may be the effect or the level left.
Experiment [31] relates to Enterococcus faecium. The experiment in a line: Antibacterial activity against Enterococcus faecium assessed as percent cumulative susceptible isolates at minimum inhibitory concentration of 1 ug/ml by CLSI broth microdilution method. Set-up: scale not given: the % may be the effect or the level left.
Experiment [32] has as its system Staphylococcus aureus. The experiment in a line: Antibacterial activity against methicillin-resistant Staphylococcus aureus assessed as percent cumulative susceptible isolates at minimum inhibitory concentration of 8 ug/ml by CLSI broth microdilution method. Further details: scale not given: the % may be the effect or the level left.
Experiment [33] relates to Streptococcus pneumoniae. The experiment in a line: Antibacterial activity against Streptococcus pneumoniae assessed as percent cumulative susceptible isolates at minimum inhibitory concentration of 32 ug/ml by CLSI broth microdilution method. Set-up: scale not given: the % may be the effect or the level left. The essentials: as §1
The test system of experiment [34] is Stenotrophomonas maltophilia. The experiment in a line: Antibacterial activity against Stenotrophomonas maltophilia assessed as percent cumulative susceptible isolates at minimum inhibitory concentration of 8 ug/ml by CLSI broth microdilution method. Set-up: scale not given: the % may be the effect or the level left.

`COc1c(N2C[C@@H](C)C[C@H](N)C2)ccc2c(=O)c(C(=O)O)cn(C3CC3)c12` [NEMONOXACIN]: the Activity was found to be 19% in the experiment with Staphylococcus aureus [1]; 98.5% with Klebsiella pneumoniae [2]; 100% with Klebsiella pneumoniae [3]; 18.2% in the experiment on Staphylococcus aureus [4]; 44.7% in the experiment on Enterococcus faecium [5]; 96.9% with Klebsiella oxytoca [6]. Besides, the Activity in the experiment with Staphylococcus aureus [8] worked out at 97.1%; in the experiment with Escherichia coli [9], 99.3%; in the experiment with Staphylococcus aureus [11], 5.9%; in the experiment with Streptococcus pneumoniae [12], 91%; with Escherichia coli [13], 1.5%; in the experiment with Enterococcus faecium [14] it was 84.2%. Also, the Activity stood at 5.6% in the experiment with Staphylococcus aureus [15]; 75.8% in the experiment on Proteus mirabilis; 100% with Enterococcus faecium [17]; 95.6% in the experiment on Pseudomonas aeruginosa [18]; 7.9% in the experiment on Enterococcus faecium [19]; 98.8% in the experiment with Enterococcus faecalis. Also, the Activity is listed as 65.4% in the experiment with Staphylococcus aureus [20]; 16% in the experiment with Staphylococcus aureus [21]; 100% with Klebsiella oxytoca [22]; 28% in the experiment on Staphylococcus aureus [24]; 53.5% in [25]; 99.1% with Streptococcus pneumoniae [26]. In addition, the MIC90 against Pseudomonas aeruginosa [7] was ≥ 8 µg/mL; in the experiment on Streptococcus pneumoniae [10], 0.015 µg/mL (≈ 0.0404 µM). Also, the RatioAUC/MIC in experiment [16] was > 393; in experiment [23], 393. Also, the MIC with Staphylococcus aureus [27] is ≥ 4 µg/mL.

For `C[C@H]1COc2c(N3CCN(C)CC3)c(F)cc3c(=O)c(C(=O)O)cn1c23.C[C@H]1COc2c(N3CCN(C)CC3)c(F)cc3c(=O)c(C(=O)O)cn1c23.O` [LEVOFLOXACIN], the Activity is reported as 2.2% in the experiment with Pseudomonas aeruginosa [28]; 7.7% in [29]; 69.3% in the experiment with Streptococcus pneumoniae [30]; 10.5% in the experiment on Enterococcus faecium [31]; 22.8% in the experiment on Staphylococcus aureus [32]; 100% in the experiment on Streptococcus pneumoniae [33]. Also, the Activity in experiment [34] was 92.3%.
